MrgX1 agonist = agonists of human MrgX1 receptor, primary screen, HEK293 cells, Fluo-4 calcium flux; Mas-related G-protein coupled receptor member X1 (Homo sapiens), Q96LB2; B-score at 10 µM; Fluo-4 calcium fluorescence, agonist mode; stronger effect = higher value; 310,000 tested, 0.44% active;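 active = calcium response B-score plate-corrected fluorescence ratio at least 3 library SD, with starting fluorescence B-score inside 5 SD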
Target sequence (Q96LB2 whole entry, looked up): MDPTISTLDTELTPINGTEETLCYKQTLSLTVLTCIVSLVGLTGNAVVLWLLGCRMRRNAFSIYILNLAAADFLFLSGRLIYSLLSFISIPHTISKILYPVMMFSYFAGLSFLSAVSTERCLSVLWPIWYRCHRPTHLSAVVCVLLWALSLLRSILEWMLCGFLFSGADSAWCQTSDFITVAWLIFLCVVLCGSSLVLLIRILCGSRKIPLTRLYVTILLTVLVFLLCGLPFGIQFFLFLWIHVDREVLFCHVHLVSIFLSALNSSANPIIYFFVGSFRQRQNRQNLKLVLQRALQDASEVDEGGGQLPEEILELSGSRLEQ
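Material: MrgX1-expressing HEK293 cells; input: 15,000 cells per well; doses: test compound given as first of three sequential additions; schedule: overnight plating before 1 h dye loading; technique: Fluo-4 NW calcium-flux fluorescence, kinetic read; evaluation: baseline-normalised fluorescence change ratio, B-scored; control set: plate-wise positive and negative controls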
RGS4 pot = RGS4 potentiators or activators, primary screen, cell-based, HEK293 M3R inducible RGS4, calcium flux; carbachol calcium flux Fluo4; stronger effect = lower value; B-score at 10 µM; 310,000 tested, 0.92% active; AID 463111, 2010;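 active = B-score of the integrated calcium signal more than 4 SD below the library mean, with starting fluorescence not abnormally high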;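 note: negative B-score means reduced calcium response which marks RGS4 activation or potentiation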
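Material: M3R-expressing HEK293 line, RGS4 induced by doxycycline | Schedule: Overnight RGS4 induction, 30 min dye load 37 °C, 20 min compound RT | Measured by: Fluo4 fluorescence kinetic imaging of calcium | Read-out: Integrated calcium ratio converted to B score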
MrgX1 PAM = positive allosteric modulators of MrgX1, primary screen, HEK293 cells, Fluo-4 calcium flux. 310,000 tested, 0.63% active. FDSS; stronger effect = higher value. B-score at 10 µM;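 active = plate-corrected calcium response at least 3 library SD above typical, normal starting fluorescence, not activating the receptor alone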;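 note: compound read alongside a low EC10 to EC30 dose of BAM8-22 agonist; peak minus trough fluorescence over baseline measured at the second addition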
MrgX1 antag = antagonists of human MrgX1 receptor, primary screen, HEK293 cells, Fluo-4 calcium flux. BAM8-22 antagonism; stronger effect = lower value. B-score at 10 µM. AID 588676, 2011. 310,000 tested, 1.3% active;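 active = calcium-response B-score plate-corrected more than 3 library SD below zero, starting fluorescence within 5 deviations, no agonist response on first addition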;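 note: peak minus trough fluorescence over baseline after final BAM8-22 challenge near maximal dose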
RGS4 block = RGS4 inhibitors, primary screen, cell-based, HEK293 M3R inducible RGS4, calcium flux | Regulator of G-protein signaling 4 (Homo sapiens), P49798 | Fluo-4 calcium flux; stronger effect = higher value; triggered by carbachol at its EC20 | B-score at 10 µM | 310,000 tested, 0.45% active | AID 463165, 2010;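 active = B-score, a plate-corrected calcium signal, over three deviations above library mean, with baseline fluorescence within five deviations of library mean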;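 note: RGS4 expression induced by doxycycline in cells with stable M3 receptor; B-score is computed from the integrated fluorescence ratio over baseline after carbachol; higher B-score means a larger calcium signal and so more RGS4 inhibition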
Target sequence (P49798 whole entry, looked up): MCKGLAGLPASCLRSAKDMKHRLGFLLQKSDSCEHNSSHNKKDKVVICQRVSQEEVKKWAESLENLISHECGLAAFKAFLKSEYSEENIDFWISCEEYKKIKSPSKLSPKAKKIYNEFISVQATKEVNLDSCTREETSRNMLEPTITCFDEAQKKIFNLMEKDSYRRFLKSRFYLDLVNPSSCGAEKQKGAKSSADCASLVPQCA
RGS4 inh valid = enhanced carbachol calcium response, M3R/RGS4 cells, RGS4 inhibitor project, cell-based, validation screen, HEK293 M3R/RGS4, calcium flux; calcium response, % at 10 µM; shares compounds with RGS4 block; carbachol calcium Fluo-4 fluorescence; carbachol added at its EC20; 0 = buffer wells, 100 = carbachol control; 1,700 tested, 65% active;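 active = duplicate-averaged calcium response above the buffer-only control mean plus 5 SD of those controls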;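 note: integrated fluorescence ratio F max minus min over baseline F0; higher response in RGS4-induced cells means RGS4 inhibition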
RGS4 uninduced = carbachol calcium response in non-induced M3R cells, confirmation, counter-screen for RGS4 inhibitor project, cell-based, HEK293 M3R | 1,900 tested, 20% active | carbachol calcium Fluo-4; submaximal (EC20) carbachol stimulus; buffer wells 0%, carbachol control wells 100% | activity (percent), % at 10 µM | shares compounds with RGS4 block | AID 493000, 2010; call rule not given here;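 note: RGS4 induction absent so cells express M3R without RGS4; higher means more calcium signal and flags a non-specific hit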
M3R basal Ca ctr = second RGS4 inhibitor counter-screen in uninduced cells lacking carbachol; shares compounds with RGS4 block; HEK293 M3R/RGS4 non-induced, Fluo-4 calcium, no carbachol; normalised: buffer wells 0%, carbachol wells 100%; calcium response (agonist-mode artifact), % at 10 µM; 1,900 tested, 22% active; AID 493001;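 active = duplicate-averaged calcium rise in uninduced cells above buffer wells' mean plus 5 SD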
An asterisk follows results filed as active; i = inactive; . = no result shown. An excerpt weighted towards active compounds, which were near 3.5% of everything screened.

SMILES | MrgX1 agonist | RGS4 pot | MrgX1 PAM | MrgX1 antag | RGS4 block | RGS4 inh valid | RGS4 uninduced | M3R basal Ca ctr
Cn1c(=O)n(C)c2cc(S(=O)(=O)N3CCN(c4ccccc4)CC3)ccc21 | i | i | i | i | i | . | . | .
CN1CCN(S(=O)(=O)c2cccc(C(=O)Nc3nc(-c4ccccc4)cs3)c2)CC1 | i | i | i | i | i | . | . | .
CCc1nc2ccccc2n1CC(=O)OCC(=O)N(CC(C)C)c1c(N)n(Cc2ccccc2)c(=O)[nH]c1=O | i | i | i | i | i | . | . | .
Cc1ccc(/C=N/NC(=O)Cc2c[nH]c3ccccc23)c(C)c1 | i | i | i | i | 6.9* | 31.0%* | i | 42.0%*
CN(CCCNC(=O)Cn1c(=O)c2cccn2c2ccccc21)Cc1ccccc1 | i | i | i | i | 22.7* | i | i | i
CCCn1c(=O)c(C(=O)Nc2ccccc2)c(O)c2ccccc21 | i | i | i | i | i | . | . | .
Cc1ccc(-c2ccnc3c(Br)c(C)nn23)cc1 | i | i | i | i | i | i | i | i
O=C(N/N=C/c1c[nH]c2ccccc12)c1[nH]c2ccc(Br)cc2c1-c1ccccc1 | . | i | . | . | 6.95* | 18.0%* | 28.5%* | i
S=c1[nH]nc(-c2ccncc2)n1/N=C/c1cn(-c2ccccc2)nc1-c1ccccc1 | i | i | i | i | 7.8* | 11.5%* | 41.0%* | i
N#C/C(=C/c1cccc(O)c1)C(=O)NCc1ccc(Cl)cc1 | i | i | i | i | 5.93* | 80.0%* | 73.0%* | i
S=C(NCCc1ccccc1)Nc1ccc(Cl)cc1 | i | i | i | i | i | . | . | .
CCOC(=O)[C@@H]1[C@H]2COc3ccccc3[C@H]2N2C(=O)N(c3cccc(Cl)c3)C(=O)[C@@]12C | i | i | i | i | 6.45* | 36.0%* | 31.5%* | i
O=c1[nH]c(=O)n(Cc2ccco2)c2c1C(C(F)(F)F)(C(F)(F)F)N=C(c1ccc(F)cc1)N2 | i | i | i | i | i | i | i | i
CCn1cc([N+](=O)[O-])c(C(=O)N2N=C(c3ccc(O)c(OC)c3)CC2c2ccccc2O)n1 (stereo not given) | i | i | i | i | i | . | i | i
Cc1[nH]c(C)c(S(=O)(=O)NCc2ccc(F)cc2)c1C(=O)N1CCCCC1 | i | i | i | i | i | . | . | .
CN1C(=O)CC(N2CCC(C(N)=O)CC2)C1=O (stereo not given) | i | i | i | i | i | . | . | .
CCOC(=O)c1c(NC(=O)C(=O)N/N=C/c2ccc(O)c(OC)c2)sc2c1CCCCC2 | i | i | i | i | 12.1* | 37.0%* | 53.5%* | 18.5%*
COc1cc(NS(=O)(=O)c2ccc(Nc3nc(-c4ccccc4)cs3)cc2)nc(OC)n1 | i | i | i | i | 7.96* | 18.5%* | i | i
Cc1cc(Cl)ccc1Nc1ncccc1C(N)=O | i | i | i | i | 5.35* | 11.5%* | i | i
O=C(O)c1cccc(S(=O)(=O)Nc2ccccc2C(=O)NCCc2ccccc2)c1 | i | i | i | i | i | . | . | .
O=C(NCc1ccco1)c1cc2nc(-c3ccc4c(c3)OCO4)cc(C(F)(F)F)n2n1 | i | i | i | i | 4.66* | i | i | 15.5%*
CN1CCN(C(c2ccccc2)c2ccc(Cl)cc2)CC1 (stereo not given) | i | . | i | i | . | . | . | .
CCCCn1c(N)c(N(CC(C)C)C(=O)CC2CCCC2)c(=O)[nH]c1=O | i | i | i | i | i | . | . | .
CC(C)Oc1ccc(S(=O)(=O)N2CCOCC2)cc1NC(=O)Cc1c(F)cccc1Cl | i | i | i | i | i | . | . | .
Cc1[nH]c2ccccc2c1C(=O)CN1C(=O)NC(C)(c2ccc(Cl)cc2Cl)C1=O (stereo not given) | i | i | i | i | 10.2* | 30.0%* | i | 56.5%*
SMILES | MrgX1 agonist | RGS4 pot | MrgX1 PAM | MrgX1 antag | RGS4 block | RGS4 inh valid | RGS4 uninduced | M3R basal Ca ctr
O=C(N/C(=C/c1cccc(Br)c1)c1nc(=S)[nH][nH]1)c1ccccc1 | i | i | i | i | 7.21* | 45.0%* | i | 96.5%*
CCOC(=O)C1=C(c2ccccc2)NC(N)=NC1c1ccc(OCc2ccc(Cl)cc2)c(OC)c1 (stereo not given) | i | i | i | i | 8.93* | 31.5%* | i | 33.5%*
CCn1cc([N+](=O)[O-])c(C(=O)N2N=C(c3ccc(Cl)c(Cl)c3)CC2c2ccccc2O)n1 (stereo not given) | i | i | i | i | 6.39* | 21.5%* | i | i
CC(=O)Nc1cccc(-c2csc(Nc3ccc(Cl)cn3)n2)c1 | i | i | i | i | i | . | . | .
CCC1Sc2ccc(S(=O)(=O)CCC(=O)Nc3cc(C)ccn3)cc2NC1=O (stereo not given) | i | i | i | i | i | . | . | .
COC(=O)c1cc(=O)n(Cc2ccco2)c(=Nc2ccc(F)c(Cl)c2)s1 | i | i | i | i | i | . | i | i
Cc1cc(N=Cc2c(O)ccc3cc(Br)ccc23)no1 | i | i | i | i | 9.93* | i | i | 23.5%*
COC(=O)c1ccc(COC(=O)C2CCN(S(=O)(=O)c3ccc(C)c(C)c3)CC2)o1 | i | i | i | i | i | . | . | .
N#C/C(=C/c1ccc(O)c(O)c1)C(=O)NCc1ccc(Cl)cc1 | i | i | 13.1* | i | 7.59* | i | i | i
CN(Cc1ccco1)C(=O)Cn1nc(-c2ccc(Cl)cc2)ccc1=O | i | i | i | i | i | . | . | .
CCOc1cc2[nH]c(=O)n(CCCC(=O)NCc3ccco3)c(=O)c2cc1OCC | i | i | i | i | i | . | . | .

Source: PubChem BioAssay
